Usually IC50 stands for the point on the concentration scale where inhibition reaches its midpoint. Broadly, the ΔTm is the change in melting temperature against a reference sample.

The source made the active and inactive calls. No cut-off for these calls is given here. Where only a bound is given, the exact number is not on record here.

Data set [1] deals with Mus musculus. The data set is described as follows: Antitumor activity against BALB/c nu/nu mouse implanted with mouse NIH/3T3 cells harboring HRAS G12V mutant assessed as reduction in tumor formation at 1 to 10 mg/kg, po administered once daily via gavage for 3 days. Type of data set: functional, organism-based. Put shortly: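 Nude mice (female BALB/c nu/nu, 6 weeks old) received subcutaneous dorsal inoculation (both sides) of NIH3T3 cells transformed by RET/C634Y (200000) or HRAS/G12V (50000). Four days later, before tumors appeared, mice were randomized to 1.0, 3.0 or 10 mg/kg/day oral gavage (8 mice/group) or vehicle (8 mice). Vehicle was 80% H2O, 19.875% Tween 20, 0.125% xanthan gum. Tumors were measured by caliper every 2–3 days, with volume = A×B²/2.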

The test system of data set [2] is Mus musculus. The data set is described as follows: In vivo inhibition of RET isoform 9 C634Y mutant transfected in mouse NIH/3T3 cells implanted BALB/c nu/nu mouse assessed as reduction in MAPK phosphorylation in tumor at 1 mg/kg, po administered once daily via gavage for 3 days measured 3 hrs post-last dose by Western blot analysis. (In western blotting, separated proteins are transferred to a membrane and probed.)

Data set [3] is described as follows: Toxicity in BALB/c nu/nu mouse assessed as change in globulin level at 10 mg/kg, po administered daily for 7 days. The note with it: in vivo, 168 h. Type of data set: organism-based.
Data set [4] can be described thus: Inhibition of NCOA4/RET […] (unknown origin) expressed in mouse BAF3 cells assessed as reduction in cell proliferation supplemented with fresh medium containing compound for every 2 to 3 days and measured daily. Type of data set: cell-based.
Data set [5] is filed under the species Homo sapiens. The data set is described as follows: Inhibition of CCDC6/RET isoform 9 (unknown origin) expressed in mouse NIH/3T3 cells assessed as reduction in RET phosphorylation at Y1062 residue at 1 to 100 nM measured after 2 hrs by Western blot analysis. Type of data set: cell-based. Put shortly: (§1)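 Serum-starved RAT1 (RET point mutants) or NIH3T3 (RET rearrangements) cells expressing short RET-9 isoform, treated 2 h; 50 μg total lysate immunoblotted with anti-phospho-Y1062 and anti-phospho-Y905 RET antibodies, normalized to total RET; ECL detection. Compound from 50 mM DMSO stock diluted in growth medium.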

The test system of data set [6] is Calu-1. The data set is described as follows: Cytotoxicity against RET deficient human Calu1 cells supplemented with fresh medium containing compound for every 2 to 3 days measured during compound dosing. Type of data set: functional, cell-based. In outline:
(§2)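 Human RET-negative lines were seeded in six-well plates at 10000 cells/well, in 5% FCS (Nthy-ori-3-1) or 10% FCS (BCPAP, 8505-C, CALU-1, A549, PC-9). Drug or vehicle was added the day after plating, with medium changed every 2–3 days. Cells were counted every 2–3 days. IC50 was fitted from the last day of the growth curves.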

Data set [7] concerns the target Proto-oncogene tyrosine-protein kinase receptor Ret (Homo sapiens, UniProt P07949). The data set is described as follows: Binding affinity to recombinant phosphorylated RET kinase domain (705 to 1013 residues) (unknown origin) expressed in baculovirus infected Sf9 insect cells assessed as change in melting temperature at 40 uM measured over 240 mins by sypro orange dye based thermal shift assay.

Data set [8] has as its target T1, High affinity nerve growth factor receptor (Homo sapiens, UniProt P04629). The data set is described as follows: Binding affinity to wild-type human partial length TRKA (G475 to G790 residues) expressed in mammalian expression system at 100 nM by Kinomescan method relative to control.
Target sequence in this assay (P04629 33-796 limits assumed): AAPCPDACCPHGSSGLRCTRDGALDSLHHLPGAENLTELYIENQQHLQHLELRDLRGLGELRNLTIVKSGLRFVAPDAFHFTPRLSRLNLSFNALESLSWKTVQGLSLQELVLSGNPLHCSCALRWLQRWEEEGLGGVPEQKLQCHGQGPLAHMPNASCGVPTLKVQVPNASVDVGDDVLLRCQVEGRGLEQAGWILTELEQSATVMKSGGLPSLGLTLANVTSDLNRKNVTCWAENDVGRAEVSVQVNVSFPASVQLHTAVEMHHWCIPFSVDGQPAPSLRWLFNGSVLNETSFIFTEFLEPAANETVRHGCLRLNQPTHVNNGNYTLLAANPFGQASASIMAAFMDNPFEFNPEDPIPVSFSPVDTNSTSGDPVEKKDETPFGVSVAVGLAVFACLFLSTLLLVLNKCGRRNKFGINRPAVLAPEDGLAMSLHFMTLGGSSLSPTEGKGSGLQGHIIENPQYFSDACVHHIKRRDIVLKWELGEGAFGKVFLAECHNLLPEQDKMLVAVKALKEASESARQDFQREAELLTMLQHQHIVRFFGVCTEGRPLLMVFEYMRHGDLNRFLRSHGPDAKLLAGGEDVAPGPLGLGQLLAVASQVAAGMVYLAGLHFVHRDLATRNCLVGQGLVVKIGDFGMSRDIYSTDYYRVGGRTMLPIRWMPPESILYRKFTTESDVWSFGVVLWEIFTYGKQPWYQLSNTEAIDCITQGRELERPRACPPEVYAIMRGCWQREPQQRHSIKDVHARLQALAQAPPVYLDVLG
Data set [9] is described as follows: Toxicity in BALB/c nu/nu mouse assessed as change in total protein level at 10 mg/kg, po administered daily for 7 days. Conditions: in vivo, 168 h. Type of data set: organism-based.
The subject of data set [10] is A549. The data set is described as follows: Effect on MAPK phosphorylation in RET deficient human A549 cells at 1 to 100 nM measured after 2 hrs by western blot analysis. Type of data set: cell-based.
The test system of data set [11] is Proto-oncogene tyrosine-protein kinase receptor Ret (Homo sapiens), P07949 [M918T]. The data set is described as follows: Inhibition of RET […] M918T mutant (unknown origin) expressed in mouse BAF3 cells assessed as reduction in RET phosphorylation at Y1062 residue at 0.3 to 30 nM measured after 2 hrs by Western blot analysis. Type of data set: cell-based. Put shortly:
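Ba/F3 cells stably expressing long-isoform RET-51 mutants (electroporation), cultured in RPMI/10% FCS without IL-3; RET phosphorylation read by Western blot with anti-phospho-Y905 and anti-phospho-Y1062 antibodies, ECL detection.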

The subject of data set [12] is Mus musculus. The data set is described as follows: In vivo inhibition of RET isoform 9 C634Y mutant transfected in mouse NIH/3T3 cells implanted BALB/c nu/nu mouse assessed as reduction in RET phosphorylation at Y905 residue at 3 mg/kg, po administered once daily via gavage for 2 days measured 3 hrs post-last dose by Western blot analysis.
Data set [13] in a line: Drug metabolism in BALB/c nu/nu mouse assessed as formation of demethylated metabolite at 10 mg/kg, po measured after 1 to 4 hrs by LC-MS analysis. Type of data set: ADME, organism-based. Conditions: in vivo.
The species entered for data set [14] is Homo sapiens. The data set is described as follows: Inhibition of NCOA4/RET isoform 9 (unknown origin) expressed in mouse NIH/3T3 cells assessed as reduction in RET phosphorylation at Y1062 residue at 1 to 100 nM measured after 2 hrs by Western blot analysis. Type of data set: cell-based. Put shortly: as §1
Data set [15] relates to PC-9. The data set is described as follows: Cytotoxicity against RET deficient human PC9 cells supplemented with fresh medium containing compound for every 2 to 3 days measured during compound dosing. Type of data set: functional, cell-based. Put shortly:
as §2

Data set [16] concerns the target T1, High affinity nerve growth factor receptor. The data set is described as follows: Inhibition of recombinant human His-tagged TRKA cytoplasmic domain (441 to 796 residues) expressed in baculovirus expression system using peptide substrate preincubated for 60 mins followed by substrate addition by microfluidic assay.
Target sequence in this assay (P04629 whole entry, the tested form may be a part): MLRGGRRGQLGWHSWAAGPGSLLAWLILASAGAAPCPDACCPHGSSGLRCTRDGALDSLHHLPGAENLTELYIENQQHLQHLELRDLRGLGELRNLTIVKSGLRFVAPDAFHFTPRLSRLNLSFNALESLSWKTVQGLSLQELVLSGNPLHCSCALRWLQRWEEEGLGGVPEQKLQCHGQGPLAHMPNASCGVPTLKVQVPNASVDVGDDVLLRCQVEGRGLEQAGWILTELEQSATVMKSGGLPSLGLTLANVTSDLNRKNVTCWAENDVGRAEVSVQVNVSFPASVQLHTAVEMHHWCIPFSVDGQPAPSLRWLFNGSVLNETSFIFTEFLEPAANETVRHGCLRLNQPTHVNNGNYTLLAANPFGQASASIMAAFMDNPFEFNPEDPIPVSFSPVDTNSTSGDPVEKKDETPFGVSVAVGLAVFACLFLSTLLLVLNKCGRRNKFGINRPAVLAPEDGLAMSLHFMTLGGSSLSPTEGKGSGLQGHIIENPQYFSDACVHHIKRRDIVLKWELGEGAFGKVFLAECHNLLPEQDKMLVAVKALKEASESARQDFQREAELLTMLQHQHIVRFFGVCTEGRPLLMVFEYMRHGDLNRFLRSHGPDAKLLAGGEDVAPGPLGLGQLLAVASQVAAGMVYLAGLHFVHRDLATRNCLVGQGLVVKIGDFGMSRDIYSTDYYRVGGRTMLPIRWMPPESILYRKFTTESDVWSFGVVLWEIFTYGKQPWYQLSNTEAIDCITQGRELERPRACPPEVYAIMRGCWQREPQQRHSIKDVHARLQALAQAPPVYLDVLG
Data set [17] relates to Proto-oncogene tyrosine-protein kinase receptor Ret (Homo sapiens), P07949 [V804L]. The data set is described as follows: Inhibition of RET isoform 9 V804L mutant (unknown origin) expressed in rat Rat1 assessed as reduction in RET phosphorylation at Y905 residue at 1 to 100 nM measured after 2 hrs by Western blot analysis. Type of data set: cell-based. Put shortly: as §1
Proto-oncogene tyrosine-protein kinase receptor Ret (Homo sapiens), P07949 [V804L], sequence (P07949 whole entry V804L, canonical isoform): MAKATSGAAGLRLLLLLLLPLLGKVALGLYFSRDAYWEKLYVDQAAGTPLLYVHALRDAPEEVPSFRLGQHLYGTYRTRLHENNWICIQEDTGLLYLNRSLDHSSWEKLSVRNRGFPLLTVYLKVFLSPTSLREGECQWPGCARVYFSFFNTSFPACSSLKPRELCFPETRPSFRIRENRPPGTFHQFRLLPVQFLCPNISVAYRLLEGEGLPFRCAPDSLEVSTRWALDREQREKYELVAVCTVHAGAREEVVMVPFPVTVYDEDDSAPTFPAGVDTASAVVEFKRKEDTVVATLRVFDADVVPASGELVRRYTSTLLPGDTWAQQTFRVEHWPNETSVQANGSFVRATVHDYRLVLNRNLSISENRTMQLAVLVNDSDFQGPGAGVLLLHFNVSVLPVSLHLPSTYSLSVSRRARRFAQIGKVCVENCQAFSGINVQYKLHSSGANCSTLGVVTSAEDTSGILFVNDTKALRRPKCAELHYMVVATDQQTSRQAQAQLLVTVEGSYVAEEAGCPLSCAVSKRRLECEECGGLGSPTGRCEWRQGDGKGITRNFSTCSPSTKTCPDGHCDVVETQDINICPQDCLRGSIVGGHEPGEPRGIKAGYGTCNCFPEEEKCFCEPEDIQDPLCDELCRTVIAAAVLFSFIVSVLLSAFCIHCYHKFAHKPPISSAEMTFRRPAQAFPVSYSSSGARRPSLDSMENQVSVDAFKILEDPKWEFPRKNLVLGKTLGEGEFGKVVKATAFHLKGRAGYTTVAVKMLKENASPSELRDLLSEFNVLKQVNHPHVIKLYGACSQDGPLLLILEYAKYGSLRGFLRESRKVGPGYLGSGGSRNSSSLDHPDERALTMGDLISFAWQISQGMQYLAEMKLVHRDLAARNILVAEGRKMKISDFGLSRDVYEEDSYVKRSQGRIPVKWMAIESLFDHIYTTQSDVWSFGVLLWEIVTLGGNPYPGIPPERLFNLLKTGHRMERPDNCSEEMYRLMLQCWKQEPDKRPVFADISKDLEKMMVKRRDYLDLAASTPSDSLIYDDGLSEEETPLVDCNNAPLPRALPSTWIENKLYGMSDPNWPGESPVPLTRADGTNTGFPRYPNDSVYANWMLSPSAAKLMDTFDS

Data set [18] concerns Mus musculus. The data set is described as follows: In vivo inhibition of RET isoform 9 C634Y mutant transfected in mouse NIH/3T3 cells implanted BALB/c nu/nu mouse assessed as reduction in MAPK phosphorylation at 3 mg/kg, po administered once daily via gavage for 2 days measured 3 hrs post-last dose by Western blot analysis.
For data set [19], the system named is Mus musculus. The data set is described as follows: In vivo inhibition of VEGFR2 in BALB/c nu/nu mouse implanted with mouse NIH/3T3 cells harboring RET isoform 9 C634R mutant assessed as reduction in VEGFR2 phosphorylation at 3 mg/kg, po administered once daily via gavage for 3 days measured 3 hrs post-last dose by Western blot analysis. Type of data set: functional, organism-based.

Data set [20] has as its system Proto-oncogene tyrosine-protein kinase receptor Ret (Homo sapiens), P07949 [C634R]. The data set is described as follows: Inhibition of RET isoform 9 C634R mutant (unknown origin) expressed in rat Rat1 assessed as reduction in RET phosphorylation at Y1062 residue at 0.3 nM measured after 2 hrs by Western blot analysis. Type of data set: cell-based. In outline:
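RAT1 fibroblasts expressing RET-9 C634R, serum-starved, treated 2 h with 0.1–10.0 nM; 50 μg lysate blotted for RET pY905 and pY1062, normalized to total RET; ECL detection.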

For data set [21], the system named is Mus musculus. The data set is described as follows: In vivo inhibition of HRAS G12V mutant transfected in mouse NIH/3T3 cells implanted BALB/c nu/nu mouse assessed as reduction in MAPK phosphorylation in tumor at 1 mg/kg, po administered once daily via gavage for 3 days measured 3 hrs post-last dose by Western blot analysis. Type of data set: functional, organism-based.

Proto-oncogene tyrosine-protein kinase receptor Ret, sequence (P07949 whole entry, the tested form may be a part): as the sequence (P07949 whole entry V804L, canonical isoform) above, with L804V counted along it
Proto-oncogene tyrosine-protein kinase receptor Ret (Homo sapiens), P07949 [M918T], sequence (P07949 whole entry M918T, canonical isoform): as the sequence (P07949 whole entry V804L, canonical isoform) above, with L804V, M918T counted along it
Proto-oncogene tyrosine-protein kinase receptor Ret (Homo sapiens), P07949 [C634R], sequence (P07949 whole entry C634R, canonical isoform): as the sequence (P07949 whole entry V804L, canonical isoform) above, with C634R, L804V counted along it

Consider `CC(C)(C)c1cc(NC(=O)Cc2ccc(-n3cnc4cc(-c5ccc(S(C)(=O)=O)cc5)ccc43)cc2)no1`, for which the outcome in data set [1] and in [10] was inactive. The inhibition result in data set [2], in [5], in data set [11], in [12], in [14] and in [17] was “Active” throughout. Further, the inhibition result in [18], in data set [19] and in data set [20] was “Active” each time. Moreover, the Activity result was “Non-Toxic” in data set [3], above 90% in data set [8] and “Non-Toxic” in data set [9]. Moreover, the IC50 in data set [4] was 3.1 nM; in data set [6], above 100 nM; in [15], above 100 nM; in [16], 32 nM. In addition, in data set [7], the ΔTm came to 16 °C. Besides, in data set [13], the Drug metabolism entry is “Metabolite_Notdetected”. Further, in data set [21], the inhibition result is “inactive”.

For the origin of these results see ChEMBL document CHEMBL4354879, “Bioisosteric Discovery of NPA101.3, a Second-Generation RET/VEGFR2 Inhibitor Optimized for Single-Agent Polypharmacology” (J Med Chem, 2020).
